Test results reported in ChEMBL document CHEMBL2390932, “(+)-Usnic acid enamines with remarkable cicatrizing properties” (Bioorg Med Chem, 2013).
In brackets after ≈: the same amount, converted by molar mass. Activity calls are given as the source filed them. The rule behind the calls is not given here.

Legend:
[1] = test system: Mus musculus; assay: Wound healing activity in Swiss albino mouse circular excision wound model assessed as wound contraction applied topically qd measured on the same day relative to control; format: functional; parameters: concentration or dose not given beside the values
[2] = test system: Mus musculus; assay: Wound healing activity in Swiss albino mouse circular excision wound model assessed as wound contraction applied topically qd after 4 days relative to control; format: functional; parameters: concentration or dose not given beside the values
[3] = test system: Mus musculus; assay: Wound healing activity in Swiss albino mouse circular excision wound model assessed as wound contraction applied topically qd after 6 days (reference value: 3.41%); format: functional
[4] = test system: HaCaT; assay: Wound healing activity in human HaCaT cells assessed as wound closure rate at 1.7 ug/mL after 24 hrs by inverted microscopic analysis; format: functional, cell-based
Outline: (§1)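 Confluent HaCaT monolayers scratched with a pipette tip, washed, re-fed with medium and exposed to compound for 24 h; 20% (v/v) platelet lysate served as positive control. Cells fixed in 3.7% formaldehyde and stained with 0.1% toluidine blue. Wound width measured by inverted microscope with camera at 0 and 24 h; closure taken as the width difference. Results expressed relative to control mean (100%), two independent experiments, n = 20 each.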

[5] = test system: Mus musculus; assay: Wound healing activity in Swiss albino mouse circular excision wound model assessed as hydroxyproline content in skin applied topically qd after 7 days by spectrophotometric analysis; format: functional
Outline: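 Skin from ointment-treated mouse wounds (7 days) dried at 60–70 °C to constant weight, then hydrolyzed in 6 N HCl for 3 h at 130 °C. Hydrolysate neutralized to pH 7, oxidized with chloramine T and reacted with Ehrlich reagent at 60 °C. Read at 557 nm and reported as mg/g with S.E.M.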

[6] = test system: Rattus norvegicus; assay: Wound healing activity in Sprague-Dawley rat linear incision wound model assessed as tensile strength of wound applied topically qd for 9 days measured on day 10 by tensiometer (reference value: 10.6%); format: functional
[7] = test system: Hathewaya histolytica; assay: Inhibition of Clostridium histolyticum collagenase using N-[3-(2-Furyl)acryloyl]-Leu-Gly-Pro-Ala as substrate at 100 ug/ml after 15 mins by spectrophotometric analysis relative to control
Outline: (§2)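 Samples dissolved in DMSO and diluted in 50 mM Tricine buffer (0.4 M NaCl, 0.01 M CaCl2, pH 7.5). Clostridium histolyticum collagenase and sample preincubated 5 min at 25 °C, then incubated 15 min. FALGPA substrate, prepared at 2 mM in the same buffer, was then added. Inhibition given as % with S.E.M.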

[8] = test system: Mus musculus; assay: Wound healing activity in Swiss albino mouse circular excision wound model assessed as wound contraction applied topically qd after 8 days (reference value: 2.18%); format: functional
[9] = test system: Mus musculus; assay: Wound healing activity in Swiss albino mouse circular excision wound model assessed as wound contraction applied topically qd after 10 days (reference value: 6.29%); format: functional
[10] = test system: HaCaT; assay: Wound healing activity in human HaCaT cells assessed as wound closure rate at 2.5 ug/mL after 24 hrs by inverted microscopic analysis; format: functional, cell-based; outline: as §1
[11] = organism: Bos taurus; assay: Inhibition of bovine hyaluronidase assessed as sodium hyaluronate conversion to N-acetylglucosamine at 50 ug/ml by spectrophotometric analysis relative to control
[12] = test system: HaCaT; assay: Wound healing activity in human HaCaT cells assessed as wound closure rate at 2.1 ug/mL after 24 hrs by inverted microscopic analysis; format: functional, cell-based; outline: as §1
[13] = target: T1, Neutrophil elastase (Homo sapiens) (UniProt P08246); assay: Inhibition of human neutrophil elastase assessed as N-methoxysuccinyl-Ala-Ala-Pro-Val p-nitroanilide conversion to p-nitroaniline at 50 ug/ml after 1 hr by spectrophotometric analysis relative to control
T1 sequence (whole entry): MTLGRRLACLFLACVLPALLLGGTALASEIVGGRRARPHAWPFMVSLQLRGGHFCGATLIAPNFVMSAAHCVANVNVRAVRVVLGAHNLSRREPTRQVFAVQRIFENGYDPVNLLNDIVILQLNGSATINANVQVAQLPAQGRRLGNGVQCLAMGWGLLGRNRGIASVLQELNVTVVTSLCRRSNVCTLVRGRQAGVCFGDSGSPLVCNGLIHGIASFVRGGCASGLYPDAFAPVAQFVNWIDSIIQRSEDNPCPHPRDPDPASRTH
Outline: (§3)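 Sample and human neutrophil elastase (17 mU/ml) mixed in 0.1 M Tris–HCl, pH 7.5, and held 5 min at 25 °C. MeOSuc-Ala-Ala-Pro-Val p-nitroanilide was added and the mixture incubated 1 h at 37 °C. Reaction stopped with soybean trypsin inhibitor (1 mg/ml); p-nitroaniline absorbance read immediately. Inhibition given as % with S.E.M.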

[14] = test system: HaCaT; assay: Wound healing activity in human HaCaT cells assessed as wound closure rate at 2 ug/mL after 24 hrs by inverted microscopic analysis; format: functional, cell-based; outline: as §1
[15] = test system: HaCaT; assay: Wound healing activity in human HaCaT cells assessed as wound closure rate at 2.2 ug/mL after 24 hrs by inverted microscopic analysis; format: functional, cell-based; outline: as §1
[16] = test system: Mus musculus; assay: Wound healing activity in Swiss albino mouse circular excision wound model assessed as wound contraction applied topically qd after 2 days relative to control; format: functional; parameters: concentration or dose not given beside the values
[17] = test system: Hathewaya histolytica; assay: Inhibition of Clostridium histolyticum collagenase using N-[3-(2-Furyl)acryloyl]-Leu-Gly-Pro-Ala as substrate at 50 ug/ml after 15 mins by spectrophotometric analysis relative to control; outline: as §2
[18] = test system: HaCaT; assay: Wound healing activity in human HaCaT cells assessed as wound closure rate at 5 uM after 24 hrs by inverted microscopic analysis; format: functional, cell-based; outline: as §1
[19] = organism: Bos taurus; assay: Inhibition of bovine hyaluronidase assessed as sodium hyaluronate conversion to N-acetylglucosamine at 100 ug/ml by spectrophotometric analysis relative to control
[20] = test system: HaCaT; assay: Cytotoxicity against human HaCaT cells after 24 hrs by neutral red dye uptake assay; format: cell-based; settings: for IC50: Homo sapiens, HaCaT; for IC05: human, hacat
Outline: (§4)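 Cells kept in DMEM with 10% FBS at 37 °C, 5% CO2. Seeded at 20,000 cells/well, grown 24 h, then exposed 24 h to a concentration series. Neutral red (0.05%) added for 3 h at 37 °C, dye extracted with 1% acetic acid in 50% ethanol, absorbance read at 540 nm. IC50, IC05 and 95% confidence intervals derived from a downhill logistic curve fit.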

[21] = target: T1, Neutrophil elastase (Homo sapiens); assay: Inhibition of human neutrophil elastase assessed as N-methoxysuccinyl-Ala-Ala-Pro-Val p-nitroanilide conversion to p-nitroaniline at 100 ug/ml after 1 hr by spectrophotometric analysis relative to control; outline: as §3
[22] = test system: A-431; assay: Cytotoxicity against human A431 cells after 24 hrs by neutral red dye uptake assay; format: functional, cell-based; settings: A-431, 24 h; outline: as §4

Compound	Activity [1] [%]	Activity [2] [%]	Activity [3] [%]	Activity [4]	Activity [5] [mg/g]	Activity [6] [%]	inhibition [7] [%]	Activity [8] [%]	Activity [9] [%]	Activity [10]	inhibition [11] [%]	Activity [12]	inhibition [13] [%]	Activity [14]	Activity [15]	Activity [16] [%]	IC50 [20] [µg/mL]	IC05 [20] [µg/mL]	inhibition [21] [%]	IC50 [22] [µg/mL]	further results
CC(=O)c1c(O)c(C)c(O)c2c1OC1=CC(=O)/C(=C(/C)NCCCC(=O)O)C(=O)[C@@]12C	19.7	12.81	9.01	Active	43	47.6	49.2	3.84	0.66	Active	25.8	Active	25.1	Active	Active	16.03	150 (≈ 349 µM)	67	30.3		inhibition [17]: 21.4%; Activity [18]: Active; inhibition [19]: 39.4%
O=C(O[C@@H]1Cc2c(O)cc(O)cc2O[C@@H]1c1cc(O)c(O)c(O)c1)c1cc(O)c(O)c(O)c1							41.2												88.2		
CC(=O)c1c(O)c(C)c(O)c2c1OC1=CC(=O)/C(=C(/C)NCCc3c[nH]c4ccccc34)C(=O)[C@@]12C																	5.3 (≈ 10.9 µM)	2.5		29 (≈ 59.6 µM)	
CC(=O)c1c(O)c(C)c(O)c2c1OC1=CC(=O)/C(=C(/C)N[C@@H](Cc3c[nH]cn3)C(=O)O)C(=O)[C@@]12C																	36 (≈ 74.8 µM)	1.7			
CC(=O)C1=C(O)C=C2Oc3c(C(C)=O)c(O)c(C)c(O)c3[C@@]2(C)C1=O [(+)-USNIC ACID]	19.59	14.1	10.25	Active	36.1	31.9	51.2	5.62	1.85	Active	14.4	Active	22.1	Active	Active	17.04	24 (≈ 69.7 µM)	0.5	36.4	15 (≈ 43.6 µM)	inhibition [17]: 27.1%; Activity [18]: Active; inhibition [19]: 33.1%
CC(=O)c1c(O)c(C)c(O)c2c1OC1=CC(=O)/C(=C(/C)NCC(=O)O)C(=O)[C@@]12C																	5.8 (≈ 14.5 µM)	0.2		4.1 (≈ 10.2 µM)	
